High-throughput results from PubChem BioAssay.
procasp3 activ: procaspase-3 (human) activation; AID 463141; hit rate 0.11% among 330,000; recombinant procaspase-3 D3A, Ac-DEVD-pNA absorbance 405 nm; activation, % at 8.5 µM; P42574;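 active = activation above the mean of all tested compounds plus 3 SD, cut at about 21% in these data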
Target sequence (P42574 whole entry D9A/D28A/D175A): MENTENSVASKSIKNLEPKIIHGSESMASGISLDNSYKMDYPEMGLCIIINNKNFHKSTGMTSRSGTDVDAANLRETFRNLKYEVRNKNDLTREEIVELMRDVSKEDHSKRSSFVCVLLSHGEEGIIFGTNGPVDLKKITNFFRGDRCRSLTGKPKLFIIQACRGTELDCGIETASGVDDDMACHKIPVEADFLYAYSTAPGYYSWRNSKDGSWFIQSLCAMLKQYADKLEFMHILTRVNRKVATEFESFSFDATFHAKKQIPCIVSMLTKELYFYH
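Compound: 8.5 µM single point, 0.8% DMSO / Material: Autoprocessing-dead procaspase-3 D3A mutant enzyme / Timing: 1 h preincubation plus 2 h reaction at 25 °C / Medium: Zinc-free HEPES/NaCl buffer with 0.01% Triton X-100 at pH 7.4 / Technique: 405 nm absorbance of p-nitroaniline, reads at 0 and 120 min / Repeats: one well per compound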
CHT block: inhibits the human high affinity choline transporter | Q9GZV3 | CHT-expressing cells, membrane potential dye, choline response; hits give low values | B-score at 10 µM | hit rate 0.86% among 310,000 | AID 488975;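 active = B-score over 3 SD under the library average, and starting fluorescence ratio not unusually high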;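 also: choline stimulus applied at its EC90 after an EC20 pre-addition; B-score computed on integrated fluorescence ratio after choline addition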
proCasp7 act: counter-screen for procaspase-3 activators: activators of human procaspase-7; P55210; recombinant procaspase-7, Ac-DEVD-pNA absorbance 405 nm; D23A/D198A/D206A triple mutant, cannot self-cleave; scale: DMSO 0, 5 µM enzyme 100; activation, % at 8.5 µM; hit rate 0.093% among 330,000;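 active = percent activation above the screen-wide mean plus 3 SD, cut at about 25% in these data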
Target sequence (P55210 whole entry D23A/D198A/D206A): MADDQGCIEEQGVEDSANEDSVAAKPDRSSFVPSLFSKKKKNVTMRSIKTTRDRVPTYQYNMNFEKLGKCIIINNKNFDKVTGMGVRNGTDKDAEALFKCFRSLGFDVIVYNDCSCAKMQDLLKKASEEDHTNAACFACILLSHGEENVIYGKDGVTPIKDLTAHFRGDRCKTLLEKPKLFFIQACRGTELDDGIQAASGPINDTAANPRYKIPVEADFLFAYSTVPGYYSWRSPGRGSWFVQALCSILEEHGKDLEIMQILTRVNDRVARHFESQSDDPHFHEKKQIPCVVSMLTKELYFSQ
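signal = Epi-absorbance of released pNA at 405 nm, two timepoints | assay system = Uncleavable procaspase-7 mutant enzyme | reagent = Ac-DEVD-pNA substrate, 400 µM as added | times = 1 h enzyme–compound preincubation and 2 h substrate reaction, both 25 °C | benchmarks = low DMSO alone, high DMSO plus 5 µM PC-7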
CHT allo act: allosterically activates the human high affinity choline transporter | Q9GZV3 | CHT-expressing cells, membrane potential dye, choline EC20; hits give high values; LV-AA mutant CHT in HEK293 cells | B-score at 10 µM | hit rate 0.49% among 310,000 | AID 488977;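 active = initial fluorescence not abnormally high and integrated response B-score, plate-corrected, over 3 SD above library mean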
CHT activ conf: confirmation of human choline transporter (CHT) activators; CHT-expressing cells, membrane potential dye fluorescence (FDSS); % of choline EC20–EC90 response window; HEK293 expressing CHT LV-AA mutant; choline added at its EC20; hit rate 91% among 2,500; shares compounds with CHT allo act; activation, % at 10 µM;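 active = primary screen active, with duplicate mean activation above negative control mean plus 3 SD, cut at about 11% in these data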
HEK293 MP dye: activity in parental HEK293 cells lacking CHT; ratio readout change at 10 µM, hits read low; hit rate 62% among 2,500; AID 623908; shares compounds with CHT allo act; membrane potential dye fluorescence (FDSS); measured after EC20 choline addition;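 active = duplicate-averaged ratio beyond 3 SD from buffer wells, up or down, though filed actives are nearly all decreases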
Each line names hits and unclear results; the compound was inactive in the other large screens (follow-up assays come after a bar, where shown). This is a sample that favours compounds with a hit; in the whole collection about 1.3% have one here.

CN1CCN(c2nc3c(c(=O)n(C)c(=O)n3C)n2CCSc2nc3ccccc3s2)CC1	CHT allo act 7.35 | CHT activ conf 65.5 | HEK293 MP dye -46.2
c1cn(-c2ccc(-c3ccnc4ncnn34)cc2)cn1	CHT allo act 8.47 | CHT activ conf 40.9 | HEK293 MP dye -39.5
CCOC(=O)c1cnn(-c2sc(C(=O)OCC)c(C)c2C(=O)OCC)c1N	CHT allo act 6.6 | CHT activ conf inactive | HEK293 MP dye inactive
CCn1cc(C(=O)OCC(=O)Nc2cccc(Cl)c2Cl)c(=O)c2ccc(C)nc21	none
COc1cc2c(cc1OC)C(SC)=NC(C)(C)C2	none | CHT activ conf 53 | HEK293 MP dye -44
Cc1cc2ncn(-c3ncnc4scc(-c5ccccc5)c34)c2cc1C	CHT allo act 8.41 | CHT activ conf 20.6 | HEK293 MP dye inactive
NS(=O)(=O)c1ccc(CCNC(=O)c2ccc3nccnc3c2)cc1	none (no result: CHT block, CHT allo act)
COC(=O)c1nnn(-c2nc(N3CCOCC3)nc(N3CCOCC3)n2)c1C	CHT allo act 7.8 | CHT activ conf 33 | HEK293 MP dye -40
CCOC(=O)c1ccc2c(c1)nc(-c1ccc(F)cc1)c1nccn12	none
CC(C)C[C@H](NC(=O)NCc1ccc(F)cc1)C(=O)O	none
O=[N+]([O-])c1ccc(Cl)c(S(=O)(=O)Nc2ccc(-c3ccc(N4CCCC4)nn3)cc2)c1	none
CCC1CCCCN1C(=O)c1c[nH]c2ccc(S(=O)(=O)N(C)c3ccc(Cl)cc3)cc2c1=O (stereo unspecified)	none | CHT activ conf 30.0 | HEK293 MP dye inactive
N#Cc1nc(COc2ccc(F)cc2)oc1N1CCCC1	none
Cc1nc(NCCCn2ccnc2)c2ccccc2n1	none | CHT activ conf 45.7 | HEK293 MP dye -64.5
Cc1cc(N2CCCCC2)nc2ccc(NC(=O)c3ccc(Br)o3)cc12	none
CCn1c2ccccc2c2nn(C)c(=N)nc21	CHT allo act 7.2 | CHT activ conf 65.8 | HEK293 MP dye -70.2
CN1CCN(c2nc3c(c(=O)[nH]c(=O)n3C)n2CCCSc2nnnn2-c2ccccc2)CC1	CHT allo act 6.59 | CHT activ conf 47.3 | HEK293 MP dye -49.4
CSCCC(NC(=O)COc1ccccc1)C(=O)N1CCCCCC1 (stereo unspecified)	none (no result: CHT block, CHT allo act)
COC(=O)c1ccc(OC)c(CSc2nnc(COc3cccc(C)c3)o2)c1	none | CHT activ conf 19.2 | HEK293 MP dye inactive
CCCSc1nc2cc(OC)c(OC)cc2c(=N)n1CCCN1CCOCC1	CHT allo act 6.51 | CHT activ conf 53.4 | HEK293 MP dye -39.6
CCN(CC)S(=O)(=O)c1cccc(C(=O)Oc2cccc(NC(=O)c3cccs3)c2)c1	none
OCCOc1ccc(CN2CCN(CCCc3ccccc3)C(CCO)C2)cc1 (stereo unspecified)	none (no result: procasp3 activ, proCasp7 act)
CC(C)(C)NC(=O)NC(=O)COC(=O)CNS(=O)(=O)/C=C/c1ccccc1	none
Nc1c(-c2cccc([N+](=O)[O-])c2)nc2ccccn12	none | CHT activ conf 52.9 | HEK293 MP dye -50.5
c1ccc(C[n+]2cccc(-c3ccccc3)c2)cc1	none
CC(C(=O)N1CCc2ccccc2C1)N1C(=O)c2ccccc2C1=O (stereo unspecified)	none
CN(Cc1cccc(F)c1)C(=O)c1ccccc1Sc1ccccc1C#N	CHT allo act 7.2 | CHT activ conf 31 | HEK293 MP dye inactive
Cc1ccnc(SCCn2c(N3CCOCC3)nc3c2c(=O)[nH]c(=O)n3C)n1	CHT allo act 10.3 | CHT activ conf 65.1 | HEK293 MP dye -58
O=C(NCc1ccccc1)C12CN(Cc3ccccc3)CC1C(c1cccc([N+](=O)[O-])c1)=NO2 (stereo unspecified)	none
CCN(c1ccccc1)S(=O)(=O)c1ccc(OC)c(NC(=O)c2cc(F)c(F)c(F)c2F)c1	none (no result: CHT block, CHT allo act)
CCCCCn1c(SCCN2CCOCC2)nc2c1c(=O)[nH]c(=O)n2C	none | CHT activ conf 39.0 | HEK293 MP dye -37
Cn1cnc(C(=O)NCc2ccc(CNC(=O)OC(C)(C)C)cc2)c1C(=O)NCc1ccc(CNC(=O)OC(C)(C)C)cc1	none (no result: CHT block, CHT allo act)
Cc1ccccc1NC(=O)C(C)Sc1nnc(-c2ccncc2)n1CC1CCCO1 (stereo unspecified)	none
Cc1ccnc(OC(C(=O)O)C(OCc2ccccc2)(c2ccc(F)cc2)c2ccc(F)cc2)n1 (stereo unspecified)	none
O=C(O)CC1(CC(=O)Nc2ccc3ccccc3n2)CCCCC1	none
CC(CSc1nc2ccccc2s1)Cn1c(N2CCCC2)nc2c1c(=O)[nH]c(=O)n2C (stereo unspecified)	none
CN1CCc2c(sc(NC(=O)c3ccc(S(=O)(=O)N4CCOCC4)cc3)c2C(N)=O)C1	CHT allo act 6.57 | CHT activ conf 66.9 | HEK293 MP dye -62.7
COc1ccc(NC(=O)c2cc([N+](=O)[O-])ccc2N2CCN(C)CC2)cc1	CHT allo act 8.4 | CHT activ conf 52 | HEK293 MP dye -64
CN(C)C=NCCn1c(N2CCOCC2)nc2c1c(=O)n(C)c(=O)n2C	CHT allo act 13.5 | CHT activ conf 67.8 | HEK293 MP dye -70.3
CCOc1c2ccc(C(=O)NC3CCCc4ccccc43)cc2nn1C (stereo unspecified)	none
COc1ccc(Nc2nccc(OC)c2C#N)cc1	none
CCCc1cc(=O)[nH]c(SCC(=O)N(CC)c2c(N)n(Cc3ccccc3)c(=O)[nH]c2=O)n1	none
COC(=O)COc1ccc2c(c1)O/C(=C\c1cccc([N+](=O)[O-])c1)C2=O	none
COc1ccccc1Cn1c(=S)[nH]c2ccc(F)cc2c1=O	none
COc1ccc(-c2c(C(C)=O)c(C)nc3sc4c(=N)n(N)cnc4c23)cc1	CHT allo act 6.72 | CHT activ conf 41.0 | HEK293 MP dye -38.3
CCOC(=O)Cn1c(C)cc(=O)c2cccc(C)c21	none | CHT activ conf 53 | HEK293 MP dye -74
CCn1ncc([C@@H]2C[C@H]3CN(Cc4cccc(Cl)c4)C(=O)[C@]34CCCN24)c1C	none
C=CCn1cc(C(=O)OCC)c(=O)c2cc(F)c(F)cc21	CHT allo act 7 | CHT activ conf 47.7 | HEK293 MP dye -55.8
O=C(NCC(c1ccco1)N1CCc2ccccc21)c1ccccc1Cl (stereo unspecified)	CHT allo act 9.36 | CHT activ conf 29.2 | HEK293 MP dye inactive
O=C(N[C@@H]1CCC(=O)N(CC[C@H](Oc2ccccc2)c2ccccc2)CC1)OCc1ccccc1	none | CHT activ conf 25.1 | HEK293 MP dye inactive
CCC1CN(C(=O)N2CCC(C(=O)NCCc3ccc(OC)cc3OC)CC2)c2ccccc2O1 (stereo unspecified)	none
O=C(NCCCN1CCN(CCCNC(=O)c2cccc(Cl)c2)CC1)c1cccc(Cl)c1	none | CHT activ conf 28 | HEK293 MP dye inactive
